Results as given in ChEMBL document CHEMBL3808334, “Synthesis and in vitro evaluation of novel triazine analogues as anticancer agents and their interaction studies with bovine serum albumin” (Eur J Med Chem, 2016).

Assays:
T47D = assay: Growth inhibition of human T47D cells assessed as cell growth at 10^-4 M incubated for 48 hrs by sulforhodamine B assay; type: functional; conditions: read-out: Activity
[1] = Growth inhibition of human COLO205 cells incubated for 48 hrs by sulforhodamine B assay; type: functional; conditions: COLO 205, 48 h
How it was run: (§1)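 Cells seeded at 5,000–40,000/well according to doubling time and preincubated 24 h at 37 °C, 5% CO2. Time-zero plates were TCA-fixed. DMSO concentrate was diluted in medium with 50 µg/ml gentamicin to give five concentrations (10-fold or ½ log steps), then exposed 48 h. Cells were TCA-fixed, stained with 0.4% SRB and read at 515 nm. Percent growth was taken against time-zero and control; GI50, TGI and LC50 derived.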

[2] = Growth inhibition of human SF295 cells incubated for 48 hrs by sulforhodamine B assay; type: functional; conditions: SF-295, 48 h
How it was run: (§2)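 Cells were plated at 5,000–40,000 per well according to doubling time and preincubated 24 h at 37 °C in 5% CO2; time-zero plates were then TCA-fixed. Five concentrations (10-fold or ½-log dilutions, DMSO stock) were incubated 48 h. Cells were TCA-fixed, stained with 0.4% SRB and read at 515 nm. GI50 was taken where [(Ti−Tz)/(C−Tz)]×100 = 50.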

[3] = Growth inhibition of human OVCAR5 cells incubated for 48 hrs by sulforhodamine B assay; type: functional; conditions: OVCAR-5, 48 h; how it was run: as §2
SN12C [4] = assay: Growth inhibition of human SN12C cells incubated for 48 hrs by sulforhodamine B assay; type: functional; how it was run: as §2
[5] = Growth inhibition of human SKOV3 cells assessed as cell growth at 10^-8 M incubated for 48 hrs by sulforhodamine B assay; type: functional; conditions: SK-OV-3, 48 h, read-out: Activity
ACHN = assay: Growth inhibition of human ACHN cells assessed as cell growth at 10^-8 M incubated for 48 hrs by sulforhodamine B assay; type: functional; conditions: read-out: Activity
How it was run: (§3)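 Five-dose assay: five concentrations from 10-fold or ½-log serial dilutions. Cells are plated at 5,000–40,000 per well according to doubling time, grown 24 h, then exposed 48 h at 37 °C, 5% CO₂. Fixed with cold 50% TCA (final addition) for 60 min at 4 °C and stained with 0.4% SRB in 1% acetic acid. Bound dye is solubilized in 10 mM Tris base and read at 515 nm. GI₅₀ is where [(Ti−Tz)/(C−Tz)]×100 = 50, with a time-zero plate as Tz.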

[6] = Growth inhibition of human HOP92 cells assessed as cell growth at 10^-7 M incubated for 48 hrs by sulforhodamine B assay; type: functional; conditions: HOP-92, 48 h, read-out: Activity
[7] = Growth inhibition of human RPMI8226 cells assessed as cell growth at 10^-4 M incubated for 48 hrs by sulforhodamine B assay; type: functional; conditions: RPMI-8226, 48 h, read-out: Activity
[8] = Growth inhibition of human HCC2998 cells assessed as cell growth at 10^-4 M incubated for 48 hrs by sulforhodamine B assay; type: functional; conditions: HCC 2998, 48 h, read-out: Activity
[9] = Growth inhibition of human HCT15 cells assessed as cell growth at 10^-4 M incubated for 48 hrs by sulforhodamine B assay; type: functional; conditions: HCT-15, 48 h, read-out: Activity; how it was run: as §1
[10] = Growth inhibition of human SNB75 cells assessed as cell growth at 10^-4 M incubated for 48 hrs by sulforhodamine B assay; type: functional; conditions: SNB-75, 48 h, read-out: Activity
[11] = Growth inhibition of human UACC62 cells assessed as cell growth at 10^-7 M incubated for 48 hrs by sulforhodamine B assay; type: functional; conditions: UACC-62, 48 h, read-out: Activity
SN12C [12] = assay: Growth inhibition of human SN12C cells assessed as cell growth at 10 uM incubated for 48 hrs by sulforhodamine B assay; type: functional; conditions: read-out: Activity
MCF7 = assay: Growth inhibition of human MCF7 cells assessed as cell growth at 10 uM incubated for 48 hrs by sulforhodamine B assay; type: functional; conditions: MCF7, 48 h, read-out: Activity
[13] = Growth inhibition of human TK10 cells assessed as cell growth at 10^-7 M incubated for 48 hrs by sulforhodamine B assay; type: functional; conditions: TK-10, 48 h, read-out: Activity
[14] = Growth inhibition of human SF268 cells assessed as cell growth at 10^-8 M incubated for 48 hrs by sulforhodamine B assay; type: functional; conditions: SF-268, 48 h, read-out: Activity
[15] = Growth inhibition of human LOXIMVI cells assessed as cell growth at 10^-8 M incubated for 48 hrs by sulforhodamine B assay; type: functional; conditions: LOX IMVI, read-out: Activity
[16] = Growth inhibition of human UACC62 cells assessed as cell growth at 10^-6 M incubated for 48 hrs by sulforhodamine B assay; type: functional; conditions: UACC-62, 48 h, read-out: Activity
NCI/ADR-RES = assay: Growth inhibition of human NCI/ADR-RES cells assessed as cell growth at 10^-6 M incubated for 48 hrs by sulforhodamine B assay; type: functional; conditions: read-out: Activity
[17] = Growth inhibition of human TK10 cells assessed as cell growth at 10^-6 M incubated for 48 hrs by sulforhodamine B assay; type: functional; conditions: TK-10, 48 h, read-out: Activity
[18] = Growth inhibition of human BT549 cells assessed as cell growth at 10^-6 M incubated for 48 hrs by sulforhodamine B assay; type: functional; conditions: BT-549, 48 h, read-out: Activity; how it was run: as §3
U-251 = assay: Growth inhibition of human U251 cells assessed as cell growth at 10^-5 M incubated for 48 hrs by sulforhodamine B assay; type: functional; conditions: U-251, 48 h, read-out: Activity
MDA-MB-435 = assay: Growth inhibition of human MDA-MB-435 cells assessed as cell growth at 10^-5 M incubated for 48 hrs by sulforhodamine B assay; type: functional; conditions: MDA-MB-435, 48 h, read-out: Activity
Albumin = Albumin (Bos taurus, UniProt P02769); assay: Binding affinity to bovine serum albumin assessed as isoemissive point up to 20 uM by fluorescence spectroscopic analysis relative to control; type: ADME; conditions: cattle, isolated protein
Sequence of Albumin (P02769 whole entry): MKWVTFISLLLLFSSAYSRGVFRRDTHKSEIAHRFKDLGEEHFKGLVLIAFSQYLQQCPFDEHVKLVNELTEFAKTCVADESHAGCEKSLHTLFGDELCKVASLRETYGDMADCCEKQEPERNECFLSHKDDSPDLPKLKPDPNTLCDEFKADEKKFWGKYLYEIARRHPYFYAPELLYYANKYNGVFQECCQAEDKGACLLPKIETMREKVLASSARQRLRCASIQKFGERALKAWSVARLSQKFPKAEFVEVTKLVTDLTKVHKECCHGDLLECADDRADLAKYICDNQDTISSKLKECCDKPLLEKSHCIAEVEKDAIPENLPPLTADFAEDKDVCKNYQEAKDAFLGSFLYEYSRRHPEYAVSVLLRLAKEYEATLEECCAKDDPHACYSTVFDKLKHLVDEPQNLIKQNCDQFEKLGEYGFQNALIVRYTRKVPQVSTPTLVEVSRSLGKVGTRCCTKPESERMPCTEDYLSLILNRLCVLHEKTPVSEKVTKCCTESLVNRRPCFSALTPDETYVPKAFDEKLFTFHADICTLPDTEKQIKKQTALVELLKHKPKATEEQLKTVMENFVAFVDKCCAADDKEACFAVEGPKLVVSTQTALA
How it was run: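 Fluorescence titration of 10 µM BSA in 0.1 M phosphate buffer pH 7.4 with compound at 0–20 µM, diluted from DMSO stocks. Excitation 280 nm, slit 10 nm, 1 cm quartz cell, 300 K. Changes in the 350 nm Trp emission, new bands near 370–373 nm and isoemissive points are read against BSA alone.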

[19] = Growth inhibition of human CNS cancer cells incubated for 48 hrs by sulforhodamine B assay; type: functional; conditions: Cancer cell lines; how it was run: as §3
[20] = read-out: LC50 (the source's name)
[21] = read-out: pLC50 (the source's name) (converted)

## c1ccc(-c2nc(Nc3ccc(-c4nc5ccccc5[nH]4)cc3)nc(N3CCOCC3)n2)cc1
T47D
  growth at 100 µM: -56%
[1]; read-out: GI50
  GI50: 1.41 µM
[1]; read-out: LC50
  LC50: 6.92 µM
[1]; read-out: TGI
  TGI: 3.13 µM
[1]; read-out: pGI50 (converted)
  GI50: 1.41 µM
[1]; read-out: pLC50 (converted)
  LC50: 6.92 µM
[1]; read-out: pTGI (converted)
  TGI: 3.16 µM
[2]; read-out: GI50
  GI50: 1.25 µM
[2]; [20]
  CC50: 6.47 µM
[2]; read-out: TGI
  TGI: 2.84 µM
[2]; read-out: pGI50 (converted)
  GI50: 1.26 µM
[2]; [21]
  CC50: 6.46 µM
[2]; read-out: pTGI (converted)
  TGI: 2.82 µM
[3]; read-out: GI50
  GI50: 2.16 µM
[3]; [20]
  CC50: 7.49 µM
[3]; read-out: TGI
  TGI: 4.02 µM
[3]; read-out: pGI50 (converted)
  GI50: 2.14 µM
[3]; [21]
  CC50: 7.41 µM
[3]; read-out: pTGI (converted)
  TGI: 3.98 µM
SN12C [4]
  LC50 (50% lethal concentration): 8.47 µM
SN12C [4]; read-out: GI50
  GI50: 1.74 µM
SN12C [4]; read-out: TGI
  TGI: 3.83 µM
SN12C [4]; read-out: pGI50 (converted)
  GI50: 1.74 µM
SN12C [4]; [21]
  CC50: 8.51 µM
SN12C [4]; read-out: pTGI (converted)
  TGI: 3.8 µM
[5]
  growth at 0.01 µM: 95%
ACHN
  growth at 0.01 µM: 96%
[6]
  growth at 0.1 µM: 107%
[7]
  growth at 100 µM: -37%
[8]
  growth at 100 µM: -48%
[9]
  growth at 100 µM: -49%
[10]
  growth at 100 µM: -90%
[11]
  growth at 0.1 µM: 97%
SN12C [12]
  growth at 10 µM: -62.8%
MCF7
  growth at 10 µM: -76.2%
[13]
  growth at 0.1 µM: 106%
[14]
  growth at 0.01 µM: 96%
[15]
  growth at 0.01 µM: 94%
[16]
  growth at 1 µM: 84%
NCI/ADR-RES
  growth at 1 µM: 81%
[17]
  growth at 1 µM: 119%
[18]
  growth at 1 µM: 100%
U-251
  growth at 10 µM: -85%
MDA-MB-435
  growth at 10 µM: -90%
Albumin
  Activity: 357 nm
[19]
  GI50: 1.41 µM
  TGI: 3.04 µM
[19]; [20]
  CC50: 5.98 µM
